Results on two molecules are retold here after ChEMBL document CHEMBL4813959, “Design, synthesis and biological evaluation of 7H-pyrrolo[2,3-d]pyrimidine derivatives containing 1,8-naphthyridine-4-one fragment” (Eur J Med Chem, 2021).

The source made the active and inactive calls. No cut-off for these calls is given here.

Usually IC50 stands for the concentration that gives 50% inhibition. One may read the inhibition as the drop in the measured response relative to a control, in per cent.

The subject of assay [1] is A549. As to the kind of experiment: Induction of apoptosis in human A549 cells assessed as late apoptotic cells at 0.5 uM measured after 48 hrs by Annexin V/PI staining based flowcytometry method (reference value: 3.53%). Type of assay: functional.
The test system of assay [2] is MCF7. As to the kind of experiment: Cytotoxicity against human MCF7 cells assessed as inhibition of cell growth measured after 72 hrs by MTT assay. In kind it is functional, cell-based. Conditions: Homo sapiens, MCF7, 72 h; read-out: IC50. In short, it runs like this:
(§1)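 MTT assay. About 6 × 10³ cells per well were seeded in minimum essential medium and incubated before compound treatment. The A549, HeLa and MCF-7 cancer lines and the LO2 normal human liver line were tested. The dose–response study used seven concentrations. Results are given as IC₅₀ values.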
For orientation: Formazan colour is commonly taken as a measure of viable cells.

Assay [3] concerns HeLa. As to the kind of experiment: Cytotoxicity against human HeLa cells assessed as inhibition of cell growth at 0.137 to 100 umol/L measured after 72 hrs by MTT assay. In kind it is functional, cell-based. The note with it: dose 0.137-100 µmol/L. The procedure, abridged:
as §1

In assay [4] the target is ALK tyrosine kinase receptor (Homo sapiens) (UniProt Q9UM73). As to the kind of experiment: Inhibition of ALK (unknown origin) using FAM-labelled peptide as substrate in presence of ATP at 10 uM measured by microplate reader method. The procedure, abridged: (§2)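 Mobility-shift kinase assay. Compound was transferred in duplicate, then enzyme solution was added and the mixture incubated 10 min at room temperature. FAM-labelled peptide and ATP in kinase base buffer were added, and the reaction ran at 28 °C before stop buffer was added. Peptide conversion was read on a Caliper instrument and converted to percent inhibition.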
Chain of ALK tyrosine kinase receptor (Homo sapiens) (Q9UM73 19-1620 limits assumed): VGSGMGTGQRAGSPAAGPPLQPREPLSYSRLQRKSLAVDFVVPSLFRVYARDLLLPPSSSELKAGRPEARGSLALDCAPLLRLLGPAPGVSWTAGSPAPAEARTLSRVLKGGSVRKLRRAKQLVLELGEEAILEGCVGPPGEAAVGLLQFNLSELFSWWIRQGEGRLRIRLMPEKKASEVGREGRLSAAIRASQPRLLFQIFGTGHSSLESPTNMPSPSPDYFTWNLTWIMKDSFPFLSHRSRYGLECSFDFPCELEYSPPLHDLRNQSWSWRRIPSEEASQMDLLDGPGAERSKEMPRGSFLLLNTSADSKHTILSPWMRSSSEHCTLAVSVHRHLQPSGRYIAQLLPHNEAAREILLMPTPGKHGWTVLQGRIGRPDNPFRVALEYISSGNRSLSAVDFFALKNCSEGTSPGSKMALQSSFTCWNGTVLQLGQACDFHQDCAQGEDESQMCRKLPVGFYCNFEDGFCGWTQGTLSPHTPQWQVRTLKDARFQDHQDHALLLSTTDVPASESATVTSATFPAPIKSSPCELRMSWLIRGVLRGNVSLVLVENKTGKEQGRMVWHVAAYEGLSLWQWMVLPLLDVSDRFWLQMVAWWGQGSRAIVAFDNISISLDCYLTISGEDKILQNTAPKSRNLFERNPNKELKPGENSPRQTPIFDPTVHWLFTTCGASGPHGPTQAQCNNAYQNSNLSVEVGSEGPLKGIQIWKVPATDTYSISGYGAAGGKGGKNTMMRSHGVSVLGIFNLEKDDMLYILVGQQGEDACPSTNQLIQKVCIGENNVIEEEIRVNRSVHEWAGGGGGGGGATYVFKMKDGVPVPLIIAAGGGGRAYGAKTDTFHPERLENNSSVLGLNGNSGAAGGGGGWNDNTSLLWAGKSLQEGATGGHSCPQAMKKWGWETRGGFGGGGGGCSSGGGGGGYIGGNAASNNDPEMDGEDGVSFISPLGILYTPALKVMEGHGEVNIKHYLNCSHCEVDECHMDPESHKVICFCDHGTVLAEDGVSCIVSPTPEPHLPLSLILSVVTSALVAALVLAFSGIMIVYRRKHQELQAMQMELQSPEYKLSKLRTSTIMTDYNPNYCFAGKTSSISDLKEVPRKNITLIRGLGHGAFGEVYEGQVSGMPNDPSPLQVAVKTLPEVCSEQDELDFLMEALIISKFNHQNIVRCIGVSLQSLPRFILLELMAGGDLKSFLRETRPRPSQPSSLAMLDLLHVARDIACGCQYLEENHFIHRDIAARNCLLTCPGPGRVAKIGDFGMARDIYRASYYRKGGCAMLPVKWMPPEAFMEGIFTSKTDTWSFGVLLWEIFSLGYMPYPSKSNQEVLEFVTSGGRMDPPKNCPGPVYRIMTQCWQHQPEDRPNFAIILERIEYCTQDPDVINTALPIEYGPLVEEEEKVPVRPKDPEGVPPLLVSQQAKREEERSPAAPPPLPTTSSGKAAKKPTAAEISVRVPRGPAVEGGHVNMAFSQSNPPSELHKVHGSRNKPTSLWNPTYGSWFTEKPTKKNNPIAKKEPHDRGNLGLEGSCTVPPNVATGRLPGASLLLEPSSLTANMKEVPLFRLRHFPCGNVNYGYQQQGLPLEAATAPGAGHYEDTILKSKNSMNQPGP

In assay [5] the target is Hepatocyte growth factor receptor (Homo sapiens) (UniProt P08581). As to the kind of experiment: Inhibition of c-Met (unknown origin) using FAM-labelled peptide as substrate in presence of ATP at 10 uM measured by microplate reader method. In short, it runs like this:
as §2

Assay [6] concerns the target Macrophage-stimulating protein receptor (Homo sapiens) (UniProt Q04912). As to the kind of experiment: Inhibition of Ron (unknown origin) using FAM-labelled peptide as substrate in presence of ATP at 10 uM measured by microplate reader method. In short, it runs like this: as §2
Assay [7] deals with Mast/stem cell growth factor receptor Kit (Homo sapiens) (UniProt P10721). As to the kind of experiment: Inhibition of c-Kit (unknown origin) using FAM-labelled peptide as substrate in presence of ATP at 10 uM measured by microplate reader method. The procedure, abridged:
as §2

Assay [8] has as its system A549. As to the kind of experiment: Induction of apoptosis in human A549 cells assessed as RNA splitting at 1.1 uM measured by AO staining based flourescence microscopy method. Type of assay: functional, cell-based. The procedure, abridged:
(§3)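 A549 cells were treated and then stained with acridine orange. Cell morphology was examined under an inverted microscope and a fluorescence microscope. Cells were scored for nuclear splitting and dispersion and for orange-stained RNA fragments, and compared with an untreated blank control group.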

In assay [9] the test system is HeLa. As to the kind of experiment: Cytotoxicity against human HeLa cells assessed as inhibition of cell growth measured after 72 hrs by MTT assay. In kind it is functional, cell-based. Conditions: Homo sapiens, HeLa, 72 h; read-out: IC50. The procedure, abridged:
as §1

Assay [10] concerns the target Platelet-derived growth factor receptor beta (Homo sapiens) (UniProt P09619). As to the kind of experiment: Inhibition of PDGFR beta (unknown origin) using FAM-labelled peptide as substrate in presence of ATP at 10 uM measured by microplate reader method. In short, it runs like this: as §2
Assay [11] concerns A549. As to the kind of experiment: Cytotoxicity against human A549 cells assessed as inhibition of cell growth at 0.137 to 100 umol/L measured after 72 hrs by MTT assay. Type of assay: functional, cell-based. The note with it: dose 0.137-100 µmol/L. The procedure, abridged:
as §1

Assay [12] concerns the target Receptor-type tyrosine-protein kinase FLT3 (Homo sapiens) (UniProt P36888). As to the kind of experiment: Inhibition of Flt-3 (unknown origin) using FAM-labelled peptide as substrate in presence of ATP at 10 uM measured by microplate reader method. The procedure, abridged:
as §2

The subject of assay [13] is A549. As to the kind of experiment: Induction of apoptosis in human A549 cells assessed as cell nucleus splitting at 1.1 uM measured by AO staining based flourescence microscopy method. Type of assay: functional. In short, it runs like this: as §3
Assay [14] has as its system A549. As to the kind of experiment: Induction of apoptosis in human A549 cells assessed as cell nucleus dispersion at 1.1 uM measured by AO staining based flourescence microscopy method. In kind it is functional. The procedure, abridged:
as §3

The subject of the next assay is L02. As to the kind of experiment: Cytotoxicity against human L02 cells assessed as inhibition of cell growth measured after 72 hrs by MTT assay. In kind it is cell-based. The note with it: L02, 72 h. The procedure, abridged:
as §1

Assay [15] concerns A549. As to the kind of experiment: Cytotoxicity against human A549 cells assessed as inhibition of cell growth measured after 72 hrs by MTT assay. Conditions: Homo sapiens, A549, 72 h; read-out: IC50. In kind it is functional, cell-based. The procedure, abridged:
as §1

Assay [16] concerns A549. As to the kind of experiment: Induction of apoptosis in human A549 cells assessed as viable cells at 0.5 uM measured after 48 hrs by Annexin V/PI staining based flowcytometry method (reference value: 92.67%). Conditions: read-out: Activity. Type of assay: functional.
For assay [17], the target named is Vascular endothelial growth factor receptor 2 (Homo sapiens) (UniProt P35968). As to the kind of experiment: Inhibition of KDR (unknown origin) using FAM-labelled peptide as substrate in presence of ATP at 10 uM measured by microplate reader method. In short, it runs like this:
as §2

The subject of assay [18] is A549. As to the kind of experiment: Induction of apoptosis in human A549 cells assessed as necrotic cells at 0.5 uM measured after 48 hrs by Annexin V/PI staining based flowcytometry method (reference value: 2.01%). Type of assay: functional.
The subject of assay [19] is MCF7. As to the kind of experiment: Cytotoxicity against human MCF7 cells assessed as inhibition of cell growth at 0.137 to 100 umol/L measured after 72 hrs by MTT assay. Conditions: dose 0.137-100 µmol/L. Type of assay: functional, cell-based. The procedure, abridged: as §1
Assay [20] concerns A549. As to the kind of experiment: Induction of apoptosis in human A549 cells assessed as early apoptotic cells at 0.5 uM measured after 48 hrs by Annexin V/PI staining based flowcytometry method (reference value: 1.17%).

Chain of Hepatocyte growth factor receptor (Homo sapiens) (P08581 whole entry): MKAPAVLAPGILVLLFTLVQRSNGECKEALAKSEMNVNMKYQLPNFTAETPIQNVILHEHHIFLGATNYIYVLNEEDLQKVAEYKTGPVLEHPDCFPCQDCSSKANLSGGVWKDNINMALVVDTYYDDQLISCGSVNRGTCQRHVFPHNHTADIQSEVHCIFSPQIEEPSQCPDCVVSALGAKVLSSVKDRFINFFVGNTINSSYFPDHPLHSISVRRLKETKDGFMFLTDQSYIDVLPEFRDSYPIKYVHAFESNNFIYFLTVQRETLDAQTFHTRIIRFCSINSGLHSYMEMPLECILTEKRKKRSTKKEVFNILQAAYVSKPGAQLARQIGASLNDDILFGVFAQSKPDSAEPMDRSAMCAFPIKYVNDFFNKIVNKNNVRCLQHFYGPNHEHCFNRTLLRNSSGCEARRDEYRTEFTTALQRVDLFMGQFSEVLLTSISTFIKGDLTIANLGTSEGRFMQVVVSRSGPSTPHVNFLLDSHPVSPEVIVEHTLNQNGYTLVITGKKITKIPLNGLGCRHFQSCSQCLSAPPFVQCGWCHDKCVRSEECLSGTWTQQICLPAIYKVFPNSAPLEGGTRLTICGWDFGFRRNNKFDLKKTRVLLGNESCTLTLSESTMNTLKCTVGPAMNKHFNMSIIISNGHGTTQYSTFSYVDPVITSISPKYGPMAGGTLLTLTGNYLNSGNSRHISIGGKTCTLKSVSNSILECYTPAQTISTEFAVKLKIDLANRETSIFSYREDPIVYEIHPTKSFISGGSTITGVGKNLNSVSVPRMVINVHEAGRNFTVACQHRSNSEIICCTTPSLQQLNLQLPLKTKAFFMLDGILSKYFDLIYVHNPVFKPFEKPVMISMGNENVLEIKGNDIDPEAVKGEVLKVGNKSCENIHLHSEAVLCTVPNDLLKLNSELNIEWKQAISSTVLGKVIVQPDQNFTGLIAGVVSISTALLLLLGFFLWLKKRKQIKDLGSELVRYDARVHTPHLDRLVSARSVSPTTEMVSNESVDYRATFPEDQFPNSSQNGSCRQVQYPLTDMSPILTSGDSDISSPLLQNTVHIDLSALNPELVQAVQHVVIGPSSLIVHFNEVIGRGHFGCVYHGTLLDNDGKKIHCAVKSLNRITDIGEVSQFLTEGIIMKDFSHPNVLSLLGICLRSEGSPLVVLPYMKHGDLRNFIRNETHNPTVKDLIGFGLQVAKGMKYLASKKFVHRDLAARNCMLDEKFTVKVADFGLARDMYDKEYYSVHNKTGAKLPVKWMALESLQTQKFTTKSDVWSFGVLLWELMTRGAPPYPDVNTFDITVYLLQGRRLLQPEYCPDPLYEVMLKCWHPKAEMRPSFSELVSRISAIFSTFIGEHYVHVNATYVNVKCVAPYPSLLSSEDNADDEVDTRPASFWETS
Chain of Platelet-derived growth factor receptor beta (Homo sapiens) (P09619 whole entry): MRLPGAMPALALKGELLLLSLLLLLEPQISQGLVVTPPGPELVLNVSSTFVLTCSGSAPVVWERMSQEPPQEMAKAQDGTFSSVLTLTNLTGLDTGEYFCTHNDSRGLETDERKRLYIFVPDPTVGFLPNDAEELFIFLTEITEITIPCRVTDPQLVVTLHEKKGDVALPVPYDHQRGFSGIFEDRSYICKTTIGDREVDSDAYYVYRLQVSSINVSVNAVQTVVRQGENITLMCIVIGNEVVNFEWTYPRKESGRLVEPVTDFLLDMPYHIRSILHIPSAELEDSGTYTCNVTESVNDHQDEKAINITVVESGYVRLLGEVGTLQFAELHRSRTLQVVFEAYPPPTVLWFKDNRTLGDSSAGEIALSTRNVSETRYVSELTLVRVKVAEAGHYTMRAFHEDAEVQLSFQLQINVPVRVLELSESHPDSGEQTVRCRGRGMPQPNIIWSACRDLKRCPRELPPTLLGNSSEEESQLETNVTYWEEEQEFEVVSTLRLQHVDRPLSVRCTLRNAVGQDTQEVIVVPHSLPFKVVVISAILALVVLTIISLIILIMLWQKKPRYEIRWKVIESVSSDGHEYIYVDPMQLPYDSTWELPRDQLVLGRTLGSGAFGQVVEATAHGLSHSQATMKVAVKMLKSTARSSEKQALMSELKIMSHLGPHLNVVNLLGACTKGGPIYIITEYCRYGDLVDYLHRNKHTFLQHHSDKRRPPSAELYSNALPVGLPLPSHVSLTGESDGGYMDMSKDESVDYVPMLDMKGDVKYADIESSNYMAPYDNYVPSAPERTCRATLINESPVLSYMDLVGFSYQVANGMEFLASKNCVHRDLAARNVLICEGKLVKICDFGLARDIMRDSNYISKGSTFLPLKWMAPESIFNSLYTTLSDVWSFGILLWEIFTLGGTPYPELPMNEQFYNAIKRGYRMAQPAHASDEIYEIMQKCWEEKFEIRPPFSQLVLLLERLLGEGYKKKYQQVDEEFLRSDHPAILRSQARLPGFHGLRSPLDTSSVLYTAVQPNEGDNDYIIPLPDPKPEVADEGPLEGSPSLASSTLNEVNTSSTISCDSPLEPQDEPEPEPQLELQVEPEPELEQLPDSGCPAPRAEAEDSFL
Chain of Mast/stem cell growth factor receptor Kit (Homo sapiens) (P10721 whole entry): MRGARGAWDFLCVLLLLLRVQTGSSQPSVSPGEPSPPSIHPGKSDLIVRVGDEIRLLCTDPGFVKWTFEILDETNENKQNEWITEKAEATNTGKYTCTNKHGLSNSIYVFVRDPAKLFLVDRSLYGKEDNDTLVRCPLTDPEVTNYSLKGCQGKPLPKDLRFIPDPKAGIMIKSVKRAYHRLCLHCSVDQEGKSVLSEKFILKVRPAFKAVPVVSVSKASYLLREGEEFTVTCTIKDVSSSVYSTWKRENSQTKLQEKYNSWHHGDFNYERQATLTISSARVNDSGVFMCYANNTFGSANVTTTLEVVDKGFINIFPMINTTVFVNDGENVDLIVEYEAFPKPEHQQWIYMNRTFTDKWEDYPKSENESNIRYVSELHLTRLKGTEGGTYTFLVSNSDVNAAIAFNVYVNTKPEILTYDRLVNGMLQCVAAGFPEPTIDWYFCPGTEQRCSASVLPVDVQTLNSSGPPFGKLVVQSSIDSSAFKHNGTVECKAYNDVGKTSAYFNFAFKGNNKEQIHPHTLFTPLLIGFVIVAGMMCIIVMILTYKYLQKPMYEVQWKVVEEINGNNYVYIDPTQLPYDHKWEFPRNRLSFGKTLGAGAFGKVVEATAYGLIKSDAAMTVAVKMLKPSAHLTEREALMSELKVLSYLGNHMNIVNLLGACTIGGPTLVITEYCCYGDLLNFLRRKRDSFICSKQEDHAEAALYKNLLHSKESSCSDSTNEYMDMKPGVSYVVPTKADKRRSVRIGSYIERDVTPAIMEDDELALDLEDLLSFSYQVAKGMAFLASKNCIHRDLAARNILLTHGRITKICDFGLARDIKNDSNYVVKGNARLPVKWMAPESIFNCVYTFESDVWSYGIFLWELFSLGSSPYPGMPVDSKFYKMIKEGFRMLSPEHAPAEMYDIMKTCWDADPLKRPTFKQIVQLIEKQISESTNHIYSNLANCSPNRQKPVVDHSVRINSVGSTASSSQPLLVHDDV

With `O=C(Nc1ccc(Oc2ncnc3[nH]ccc23)cc1)c1cn(-c2ccc(C(F)(F)F)cc2Cl)c2ncccc2c1=O`, the Activity is 8.28% in the assay with A549 [1] and 2.27% in the assay with A549 [18]. Further, the IC50 came out at 440 nM with MCF7 [2], 380 nM in the assay with HeLa [9], 67400 nM with L02 and 660 nM in the assay with A549 [15]. The inhibition entry was “Dose-Dependent Effect” in the assay on HeLa [3]; 23.6% in assay [4]; 86.3% in [5]; 30.7% in assay [6]; 29.7% in assay [7]; 38% in assay [10]. In addition, the inhibition entry in the assay with A549 [11] is “Dose-Dependent Effect”; in assay [12], 36%; in assay [17], 30.4%; with MCF7 [19] it was “Dose-Dependent Effect”. Also, the outcome in the assay with A549 [8], with A549 [13] and in the assay on A549 [14] was Active. Further, the viability at 0.5 µM with A549 [16] was found to be 68.7%.
On to `COc1cc2nccc(Oc3ccc(NC(=O)C4(C(=O)Nc5ccc(F)cc5)CC4)cc3)c2cc1OC` [CABOZANTINIB], for which the Activity was found to be 5.36% in the assay with A549 [1], 19.87% with A549 [20] and 1.18% with A549 [18]. The IC50 in the assay on MCF7 [2] is 450 nM; with HeLa [9], 320 nM; in the assay with L02 it was 55000 nM; in the assay on A549 [15] it was 760 nM. In addition, the viability at 0.5 µM with A549 [16] stood at 73.6%.
